Experimental data reported in ChEMBL document CHEMBL5058577, “EUbOPEN Chemogenomics Library 2 (Multiplex)” (2022).

System: HEK-293T
Assay: Multiplex assay against HEK293T
Assay type: toxicity, cell-based
Settings: human
In short: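 Four dyes were applied at seeding to live cells: Hoechst33342, BioTracker Green Microtubule Cytoskeleton Dye, MitoTracker Red and Annexin V Alexa Fluor 680. Imaging after compound addition used a CQ1 microscope at 37°C and 5% CO2. CellPathfinder machine-learning gating then sorted cells into Hoechst high-intensity objects or normal cells, normal cells into healthy, pyknosed or fragmented nuclei, and pyknosed cells into mitotic or apoptotic, with tubulin, mitochondrial-mass and membrane-permeability phenotypes given as per cents of healthy-nucleus cells.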

[1] = 12 h, 1 µM, compound concentration 1 uM, replicate 1
[2] = 12 h, 1 µM, compound concentration 1 uM, replicate 2
[3] = 12 h, 10 µM, compound concentration 10 uM, replicate 1
[4] = 12 h, 10 µM, compound concentration 10 uM, replicate 2
[5] = 24 h, 1 µM, compound concentration 1 uM, replicate 1
[6] = 24 h, 1 µM, compound concentration 1 uM, replicate 2
[7] = 24 h, 10 µM, compound concentration 10 uM, replicate 1
[8] = 24 h, 10 µM, compound concentration 10 uM, replicate 2
[9] = 48 h, 1 µM, compound concentration 1 uM, replicate 1
[10] = 48 h, 1 µM, compound concentration 1 uM, replicate 2
[11] = 48 h, 10 µM, compound concentration 10 uM, replicate 1
[12] = 48 h, 10 µM, compound concentration 10 uM, replicate 2

## COc1ccc2[nH]c(I)c(CCNC(C)=O)c2c1 [IODOMELATONIN]
[1]
  Population Apoptotic (%): 42%
  Population Fragmented Nuclei (%): 4%
  Population Healthy Nuclei (%): 80%
  Population Hoechst High Intensity Objects (%): 5%
  Population Membrane Permeable-Phenotype (%): 1%
  Population Mitochondria Different-Phenotype (%): 43%
  Population Mitotic Cells (%): 57%
  Population Normal (%): 94%
  Population Pyknosed Nuclei (%): 14%
  Population Tubulin-Different-Phenotype (%): 35%
  Total Cell Count: 388
[2]
  Population Apoptotic (%): 59%
  Population Fragmented Nuclei (%): 5%
  Population Healthy Nuclei (%): 84%
  Population Hoechst High Intensity Objects (%): 7%
  Population Membrane Permeable-Phenotype (%): 0%
  Population Mitochondria Different-Phenotype (%): 64%
  Population Mitotic Cells (%): 40%
  Population Normal (%): 92%
  Population Pyknosed Nuclei (%): 10%
  Population Tubulin-Different-Phenotype (%): 32%
  Total Cell Count: 400
[3]
  Population Apoptotic (%): 38%
  Population Fragmented Nuclei (%): 11%
  Population Healthy Nuclei (%): 77%
  Population Hoechst High Intensity Objects (%): 8%
  Population Membrane Permeable-Phenotype (%): 0%
  Population Mitochondria Different-Phenotype (%): 52%
  Population Mitotic Cells (%): 61%
  Population Normal (%): 91%
  Population Pyknosed Nuclei (%): 10%
  Population Tubulin-Different-Phenotype (%): 29%
  Total Cell Count: 445
[4]
  Population Apoptotic (%): 46%
  Population Fragmented Nuclei (%): 8%
  Population Hoechst High Intensity Objects (%): 12%
  Population Mitochondria Different-Phenotype (%): 62%
  Population Mitotic Cells (%): 53%
  Population Normal (%): 87%
  Population Pyknosed Nuclei (%): 14%
  Population Tubulin-Different-Phenotype (%): 25%
  Total Cell Count: 316
[5]
  Population Apoptotic (%): 38%
  Population Fragmented Nuclei (%): 8%
  Population Healthy Nuclei (%): 80%
  Population Hoechst High Intensity Objects (%): 3%
  Population Membrane Permeable-Phenotype (%): 1%
  Population Mitochondria Different-Phenotype (%): 24%
  Population Mitotic Cells (%): 61%
  Population Normal (%): 96%
  Population Pyknosed Nuclei (%): 11%
  Population Tubulin-Different-Phenotype (%): 23%
  Total Cell Count: 511
[6]
  Population Apoptotic (%): 44%
  Population Fragmented Nuclei (%): 9%
  Population Healthy Nuclei (%): 78%
  Population Hoechst High Intensity Objects (%): 8%
  Population Membrane Permeable-Phenotype (%): 0%
  Population Mitochondria Different-Phenotype (%): 37%
  Population Mitotic Cells (%): 55%
  Population Normal (%): 91%
  Population Tubulin-Different-Phenotype (%): 14%
  Total Cell Count: 497
[7]
  Population Apoptotic (%): 32%
  Population Fragmented Nuclei (%): 11%
  Population Healthy Nuclei (%): 77%
  Population Hoechst High Intensity Objects (%): 5%
  Population Membrane Permeable-Phenotype (%): 1%
  Population Mitochondria Different-Phenotype (%): 31%
  Population Mitotic Cells (%): 67%
  Population Normal (%): 94%
  Population Pyknosed Nuclei (%): 10%
  Population Tubulin-Different-Phenotype (%): 25%
  Total Cell Count: 568
[8]
  Population Apoptotic (%): 40%
  Population Fragmented Nuclei (%): 5%
  Population Healthy Nuclei (%): 81%
  Population Hoechst High Intensity Objects (%): 9%
  Population Membrane Permeable-Phenotype (%): 0%
  Population Mitochondria Different-Phenotype (%): 48%
  Population Mitotic Cells (%): 59%
  Population Normal (%): 90%
  Population Pyknosed Nuclei (%): 12%
  Population Tubulin-Different-Phenotype (%): 21%
  Total Cell Count: 360
[9]
  Population Apoptotic (%): 26%
  Population Fragmented Nuclei (%): 12%
  Population Healthy Nuclei (%): 79%
  Population Hoechst High Intensity Objects (%): 4%
  Population Membrane Permeable-Phenotype (%): 1%
  Population Mitochondria Different-Phenotype (%): 19%
  Population Mitotic Cells (%): 73%
  Population Normal (%): 95%
  Population Pyknosed Nuclei (%): 7%
  Population Tubulin-Different-Phenotype (%): 16%
  Total Cell Count: 770
[10]
  Population Apoptotic (%): 31%
  Population Hoechst High Intensity Objects (%): 5%
  Population Mitochondria Different-Phenotype (%): 22%
  Population Mitotic Cells (%): 68%
  Population Normal (%): 94%
  Population Pyknosed Nuclei (%): 8%
  Population Tubulin-Different-Phenotype (%): 14%
  Total Cell Count: 622
[11]
  Population Apoptotic (%): 23%
  Population Fragmented Nuclei (%): 16%
  Population Healthy Nuclei (%): 77%
  Population Hoechst High Intensity Objects (%): 1%
  Population Membrane Permeable-Phenotype (%): 1%
  Population Mitochondria Different-Phenotype (%): 16%
  Population Mitotic Cells (%): 76%
  Population Normal (%): 98%
  Population Pyknosed Nuclei (%): 5%
  Population Tubulin-Different-Phenotype (%): 11%
  Total Cell Count: 860
[12]
  Population Apoptotic (%): 25%
  Population Fragmented Nuclei (%): 15%
  Population Healthy Nuclei (%): 75%
  Population Hoechst High Intensity Objects (%): 2%
  Population Membrane Permeable-Phenotype (%): 0%
  Population Mitochondria Different-Phenotype (%): 24%
  Population Mitotic Cells (%): 74%
  Population Normal (%): 97%
  Population Pyknosed Nuclei (%): 9%
  Population Tubulin-Different-Phenotype (%): 16%
  Total Cell Count: 613

## N[C@](CC1c2ccccc2Oc2ccccc21)(C(=O)O)[C@H]1C[C@@H]1C(=O)O
[1]
  Population Apoptotic (%): 38%
  Population Fragmented Nuclei (%): 6%
  Population Healthy Nuclei (%): 83%
  Population Hoechst High Intensity Objects (%): 7%
  Population Membrane Permeable-Phenotype (%): 0%
  Population Mitochondria Different-Phenotype (%): 43%
  Population Mitotic Cells (%): 61%
  Population Normal (%): 92%
  Population Pyknosed Nuclei (%): 10%
  Population Tubulin-Different-Phenotype (%): 27%
  Total Cell Count: 447
[2]
  Population Apoptotic (%): 54%
  Population Fragmented Nuclei (%): 7%
  Population Healthy Nuclei (%): 79%
  Population Hoechst High Intensity Objects (%): 5%
  Population Mitochondria Different-Phenotype (%): 58%
  Population Mitotic Cells (%): 45%
  Population Normal (%): 94%
  Population Pyknosed Nuclei (%): 12%
  Population Tubulin-Different-Phenotype (%): 25%
  Total Cell Count: 270
[3]
  Population Apoptotic (%): 32%
  Population Fragmented Nuclei (%): 9%
  Population Healthy Nuclei (%): 78%
  Population Hoechst High Intensity Objects (%): 8%
  Population Membrane Permeable-Phenotype (%): 0%
  Population Mitochondria Different-Phenotype (%): 40%
  Population Mitotic Cells (%): 67%
  Population Normal (%): 91%
  Population Pyknosed Nuclei (%): 12%
  Population Tubulin-Different-Phenotype (%): 23%
  Total Cell Count: 381
[4]
  Population Fragmented Nuclei (%): 4%
  Population Healthy Nuclei (%): 81%
  Population Hoechst High Intensity Objects (%): 7%
  Population Mitochondria Different-Phenotype (%): 66%
  Population Normal (%): 92%
  Population Pyknosed Nuclei (%): 13%
  Population Tubulin-Different-Phenotype (%): 31%
  Total Cell Count: 382
[5]
  Population Apoptotic (%): 21%
  Population Fragmented Nuclei (%): 8%
  Population Healthy Nuclei (%): 81%
  Population Hoechst High Intensity Objects (%): 3%
  Population Membrane Permeable-Phenotype (%): 1%
  Population Mitochondria Different-Phenotype (%): 24%
  Population Mitotic Cells (%): 78%
  Population Normal (%): 96%
  Population Pyknosed Nuclei (%): 10%
  Population Tubulin-Different-Phenotype (%): 15%
  Total Cell Count: 629
[6]
  Population Apoptotic (%): 38%
  Population Fragmented Nuclei (%): 9%
  Population Healthy Nuclei (%): 84%
  Population Hoechst High Intensity Objects (%): 5%
  Population Membrane Permeable-Phenotype (%): 0%
  Population Mitochondria Different-Phenotype (%): 30%
  Population Mitotic Cells (%): 61%
  Population Normal (%): 94%
  Population Pyknosed Nuclei (%): 6%
  Population Tubulin-Different-Phenotype (%): 16%
  Total Cell Count: 368
[7]
  Population Apoptotic (%): 29%
  Population Fragmented Nuclei (%): 10%
  Population Healthy Nuclei (%): 79%
  Population Hoechst High Intensity Objects (%): 5%
  Population Membrane Permeable-Phenotype (%): 0%
  Population Mitochondria Different-Phenotype (%): 30%
  Population Mitotic Cells (%): 70%
  Population Normal (%): 94%
  Population Pyknosed Nuclei (%): 10%
  Population Tubulin-Different-Phenotype (%): 17%
  Total Cell Count: 510
[8]
  Population Apoptotic (%): 40%
  Population Fragmented Nuclei (%): 6%
  Population Healthy Nuclei (%): 82%
  Population Mitochondria Different-Phenotype (%): 41%
  Population Mitotic Cells (%): 59%
  Population Pyknosed Nuclei (%): 11%
  Population Tubulin-Different-Phenotype (%): 16%
  Total Cell Count: 471
[9]
  Population Apoptotic (%): 12%
  Population Fragmented Nuclei (%): 11%
  Population Healthy Nuclei (%): 80%
  Population Hoechst High Intensity Objects (%): 2%
  Population Membrane Permeable-Phenotype (%): 2%
  Population Mitochondria Different-Phenotype (%): 15%
  Population Mitotic Cells (%): 87%
  Population Normal (%): 97%
  Population Pyknosed Nuclei (%): 7%
  Population Tubulin-Different-Phenotype (%): 13%
  Total Cell Count: 1040
[10]
  Population Apoptotic (%): 17%
  Population Fragmented Nuclei (%): 12%
  Population Healthy Nuclei (%): 81%
  Population Hoechst High Intensity Objects (%): 1%
  Population Membrane Permeable-Phenotype (%): 0%
  Population Mitochondria Different-Phenotype (%): 17%
  Population Mitotic Cells (%): 82%
  Population Normal (%): 98%
  Population Pyknosed Nuclei (%): 6%
  Population Tubulin-Different-Phenotype (%): 10%
  Total Cell Count: 654
[11]
  Population Apoptotic (%): 28%
  Population Fragmented Nuclei (%): 13%
  Population Healthy Nuclei (%): 78%
  Population Hoechst High Intensity Objects (%): 2%
  Population Membrane Permeable-Phenotype (%): 0%
  Population Mitochondria Different-Phenotype (%): 17%
  Population Mitotic Cells (%): 71%
  Population Normal (%): 97%
  Population Pyknosed Nuclei (%): 8%
  Population Tubulin-Different-Phenotype (%): 8%
  Total Cell Count: 789
[12]
  Population Apoptotic (%): 42%
  Population Healthy Nuclei (%): 80%
  Population Hoechst High Intensity Objects (%): 4%
  Population Mitochondria Different-Phenotype (%): 25%
  Population Mitotic Cells (%): 57%
  Population Normal (%): 95%
  Population Pyknosed Nuclei (%): 6%
  Population Tubulin-Different-Phenotype (%): 12%
  Total Cell Count: 687
